Laboratory results as given in ChEMBL document CHEMBL1143528, “Kinesin spindle protein (KSP) inhibitors. Part 1: The discovery of 3,5-diaryl-4,5-dihydropyrazoles as potent and selective inhibitors of the mitotic kinesin KSP” (Bioorg Med Chem Lett, 2005).

target: T1, Kinesin-like protein KIF11 (Homo sapiens, UniProt P52732); experiment: In vitro inhibitory concentration towards kinesin spindle protein activity of ATP hydrolysis in the presence of microtubules measured by ATPase assay (n=3)
T1 sequence (P52732 whole entry): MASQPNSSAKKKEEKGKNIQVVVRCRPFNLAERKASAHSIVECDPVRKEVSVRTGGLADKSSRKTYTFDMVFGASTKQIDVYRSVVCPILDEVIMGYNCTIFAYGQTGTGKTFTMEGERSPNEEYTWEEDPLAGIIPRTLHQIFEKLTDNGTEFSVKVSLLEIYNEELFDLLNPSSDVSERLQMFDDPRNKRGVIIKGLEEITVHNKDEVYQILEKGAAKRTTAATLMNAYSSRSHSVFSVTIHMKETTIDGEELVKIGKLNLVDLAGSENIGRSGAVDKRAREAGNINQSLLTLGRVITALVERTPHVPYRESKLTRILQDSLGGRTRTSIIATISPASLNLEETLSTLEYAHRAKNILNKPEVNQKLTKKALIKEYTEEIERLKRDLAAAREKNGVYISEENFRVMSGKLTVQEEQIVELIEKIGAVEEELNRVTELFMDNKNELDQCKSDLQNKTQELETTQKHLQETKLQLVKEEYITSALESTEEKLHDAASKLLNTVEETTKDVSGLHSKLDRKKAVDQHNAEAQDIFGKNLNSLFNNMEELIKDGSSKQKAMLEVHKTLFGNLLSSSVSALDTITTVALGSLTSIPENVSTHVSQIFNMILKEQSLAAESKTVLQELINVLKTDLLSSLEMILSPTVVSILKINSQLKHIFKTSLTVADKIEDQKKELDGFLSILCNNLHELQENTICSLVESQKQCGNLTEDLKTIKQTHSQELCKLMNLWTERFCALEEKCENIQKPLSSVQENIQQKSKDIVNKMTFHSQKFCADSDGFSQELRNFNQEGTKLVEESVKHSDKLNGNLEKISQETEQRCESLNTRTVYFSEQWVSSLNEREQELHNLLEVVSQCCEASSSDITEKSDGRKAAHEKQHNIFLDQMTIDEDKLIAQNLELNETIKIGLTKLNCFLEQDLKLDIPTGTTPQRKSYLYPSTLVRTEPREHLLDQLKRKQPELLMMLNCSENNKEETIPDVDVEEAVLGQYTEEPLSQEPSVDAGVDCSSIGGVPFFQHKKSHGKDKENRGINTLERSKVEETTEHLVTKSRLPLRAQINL

IC50 [µM]	SMILES
6	NCCCC(=O)N1N=C(c2ccccc2Cl)CC1c1cccc(O)c1 (configuration not stated)
0.026	CC(=O)N1N=C(c2cc(F)ccc2F)C[C@H]1c1cccc(O)c1
6.9	CC(=O)N1N=C(c2ccccc2)CC1c1cccc(O)c1 (configuration not stated)
> 5	CC(=O)N1N=C(c2cc(F)cc(F)c2)CC1c1ccccc1 (configuration not stated)
0.094	CC(=O)N1N=C(c2cc(F)ccc2F)CC1c1ccccc1 (configuration not stated)
3.6	CC(=O)N1N=C(c2ccccc2Cl)CC1c1ccccc1 (configuration not stated)
0.46	CC(C)(C)C(=O)N1N=C(c2ccccc2Cl)CC1c1cccc(O)c1 (configuration not stated)
> 50	CN1N=C(c2ccccc2Cl)CC1c1cccc(O)c1 (configuration not stated)
> 50	CC(=O)N1N=C(c2ccc(Cl)cc2)CC1c1ccccc1 (configuration not stated)
3.1	CNC(=O)N1N=C(c2cc(F)ccc2F)CC1c1ccccc1 (configuration not stated)
23.3	CC(=O)N1N=C(c2ccccc2Br)CC1c1ccccc1 (configuration not stated)
9.8	CC(=O)N1N=C(c2cccc(Cl)c2)CC1c1ccccc1 (configuration not stated)
46.2	CC(=O)N1N=C(c2ccccc2C)CC1c1ccccc1 (configuration not stated)
> 50	CC(=O)N1N=C(c2ccccc2C(F)(F)F)CC1c1ccccc1 (configuration not stated)
> 50	CC(=O)N1N=C(c2ccccc2)CC1c1ccccc1 (configuration not stated)
1.2	CCC(=O)N1N=C(c2ccccc2Cl)CC1c1cccc(O)c1 (configuration not stated)
10.9	CC(=O)N1N=C(c2c(F)cccc2F)CC1c1ccccc1 (configuration not stated)
12.7	CC(=O)N1N=C(c2cccc(F)c2F)CC1c1ccccc1 (configuration not stated)

Second part, the molecule before the results:

SMILES	IC50 [µM]
CS(=O)(=O)N1N=C(c2cc(F)ccc2F)CC1c1ccccc1 (configuration not stated)	1.8
CC(=O)N1N=C(c2ccccc2F)CC1c1ccccc1 (configuration not stated)	3.6
COc1ccccc1C1=NN(C(C)=O)C(c2ccccc2)C1 (configuration not stated)	> 50
COC(=O)N1N=C(c2ccccc2Cl)CC1c1cccc(O)c1 (configuration not stated)	> 50
CC(=O)N1N=C(c2cc(F)ccc2F)CC1c1cccc(O)c1 (configuration not stated)	0.051
CC(=O)N1N=C(c2ccccc2Cl)CC1c1cccc(O)c1 (configuration not stated)	0.45
CC(=O)N1N=C(c2ccc(Cl)cc2Cl)CC1c1ccccc1 (configuration not stated)	37.6
CC(=S)N1N=C(c2cc(F)ccc2F)CC1c1ccccc1 (configuration not stated)	0.25
CN(C)C(=O)N1N=C(c2cc(F)ccc2F)CC1c1ccccc1 (configuration not stated)	0.084
CCOC(=O)C1=C(C)NC(=S)N[C@H]1c1cccc(O)c1 [S-MENASTROL]	10
CC(=O)N1N=C(c2cc(F)ccc2F)CC1c1cccs1 (configuration not stated)	1.8
O=C(c1ccccc1)N1N=C(c2ccccc2Cl)CC1c1cccc(O)c1 (configuration not stated)	13.5
CC(C)C(=O)N1N=C(c2ccccc2Cl)CC1c1cccc(O)c1 (configuration not stated)	1.1

target: T2, Caspase-3 (Homo sapiens, UniProt P42574); experiment: Inhibitory concentration towards caspase-3 induction in human A2780 ovarian carcinoma cells; format: functional, cell-based
T2 sequence (P42574 whole entry): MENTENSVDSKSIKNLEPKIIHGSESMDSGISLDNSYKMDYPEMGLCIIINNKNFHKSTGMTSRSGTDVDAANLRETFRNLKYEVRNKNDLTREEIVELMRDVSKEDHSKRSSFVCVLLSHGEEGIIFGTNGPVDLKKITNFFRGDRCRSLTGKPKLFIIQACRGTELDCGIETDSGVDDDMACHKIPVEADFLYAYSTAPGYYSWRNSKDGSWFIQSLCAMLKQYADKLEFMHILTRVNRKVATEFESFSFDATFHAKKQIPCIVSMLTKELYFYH
How it was run: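 A2780 human ovarian carcinoma cells were treated with compound. Caspase-3 activation, used as an apoptosis marker, was then measured in cell lysates with a fluorescent kit that reads release of the AFC fluorophore from DEVD-AFC substrate. The value is a concentration giving 50% of caspase-3 induction.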

IC50 [µM]	SMILES
0.015	CC(=O)N1N=C(c2cc(F)ccc2F)C[C@H]1c1cccc(O)c1
